The whole screen tested about 97,000 compounds, of which about 770 (0.79%) were called active. The list comes from a sample in which actives are over-represented; it also holds similar structures and randomly drawn compounds. A number with no mark means an inactive call.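 Rule for the calls: active = inhibition above the screen-wide mean plus 3 SD (cut at about 35% in these data); inactive = the rest.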

Protein Rev (Human immunodeficiency virus type 1 group M subtype B (isolate WMJ22)), sequence (P05866 whole entry, looked up): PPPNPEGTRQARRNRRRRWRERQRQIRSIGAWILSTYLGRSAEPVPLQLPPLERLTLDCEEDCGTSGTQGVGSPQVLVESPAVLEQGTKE

The target in this test is Protein Rev (Human immunodeficiency virus type 1 group M subtype B (isolate WMJ22)) (UniProt P05866). The test can be described thus: HIV-1 Rev-RRE binding inhibitors, primary screen, biochemical, FRET, protein-RNA interaction (AID 704). The note with it: Rev peptide-RRE RNA binding, at 8 µM, hits give high values. Put shortly: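 Assay system: Labelled RRE RNA duplex and labelled Rev peptide | Times: 5 min preincubation and 15 min binding, 25 °C | Detection: FRET, ex 480 nm, em 540 and 671 nm | Evaluation: % inhibition of FRET ratio versus controls | Benchmarks: DMSO wells as 0% and neomycin B wells as 100% inhibition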
Broadly, the inhibition is the drop in the measured response relative to a control, in per cent. In the case of `Cc1ccc(-n2c(C)cc(/C=N/Nc3ccc([N+](=O)[O-])cn3)c2C)c(C)c1`, the inhibition was 31.5%.

As for `O=C(Nc1ccccc1-c1nnn(CC(=O)N2CCCc3ccccc32)n1)c1cccc(Cl)c1`, the inhibition was 13.6%.

Take `CCOC(=O)c1cc(NC(=O)c2ccc(Cl)cc2)c(=O)oc1-c1ccccc1`: the inhibition was 10.3%.

As for `OC(COc1ccc2c(c1)CCC2)CN1CCN(c2cccc(Cl)c2)CC1` (stereo not drawn), the inhibition is 13.2%.

As for `O=C(C1=C(O)C(=O)N(Cc2ccccc2)C1c1ccco1)c1ccco1` (stereo not drawn), the inhibition was 0.29%.

Take `CCOC(=O)c1cc2n(c1C)-c1ccccc1C2=O`: the inhibition was 7.43%.

Turning to `CCCCSc1[nH]c(=O)c(C(=O)OCC)cc1C#N`, the inhibition was 0.71%.

Consider `CCN(CC)c1ccc(NC(=O)c2ccc(Cl)nc2)cc1`, for which the inhibition is -7.72%.

For the compound `COc1cccc(OC)c1C(=O)Nc1ccc(N2CCCCC2)cc1`, the inhibition was 4.3%.

For `CC1=CC(C)(C)Nc2ccc(OC(=O)C(Cc3ccccc3)N3C(=O)C4CCCCC4C3=O)cc21` (stereo not drawn), the inhibition was -0.51%.

In the case of `COc1ccc(C2C=C(c3ccc(Br)cc3)Nc3nc(NS(C)(=O)=O)nn32)cc1` (stereo not drawn), the inhibition was 83.2% [fluorescence artefact?] (active).

As for `COc1cccc(/C=N/NC(=O)c2cccc([N+](=O)[O-])c2)c1OS(=O)(=O)c1ccc(C)cc1`, the inhibition was 11.5%.

For the compound `C=CCc1ccc(OCCOc2cccc(/C=N/n3cnnc3)c2)c(OC)c1`, the inhibition was -0.22%.

On to `CCOC(=O)c1cc2n(c1N)-c1ccccc1C2=O`, for which the inhibition was 107% [fluorescence artefact?] (active).

Take `COC(=O)/C(NC(C)=O)=C(\C)c1ccc(Cl)cc1`: the inhibition was 1.2%.

As to `COCc1cc(C)nc2sc(C(=O)NC3CCCCC3)c(N)c12`, the inhibition was 12.8%.

In the case of `O=C(NCCOc1ccccc1)c1ccccc1`, the inhibition was 7.52%.

Regarding `CCOc1nnc(C)c2c(C)n(-c3cccc(Cl)c3)nc12`, the inhibition was 53.5% (active).

Consider `Cn1c2c(c(=O)n(C)c1=O)C(c1cccc([N+](=O)[O-])c1)Nc1ccccc1O2` (stereo not drawn), for which the inhibition was 0.04%.

Consider `COc1ccc([N+](=O)[O-])cc1NC(=O)CCc1ccccc1`, for which the inhibition is 1.01%.

Take `Cc1nc(-c2ccccc2)sc1-c1nc(-c2ccccc2)ncc1S(=O)(=O)c1ccccc1`: the inhibition is 2.59%.

On to `c1ccc(-c2csc(N3CCc4ccccc4C3)n2)cc1`, for which the inhibition is 3.58%.

`Cc1nn(-c2ccccn2)c2c1C(c1ccncc1)C1=C(CC(C)(C)CC1=O)N2` (stereo not drawn): the inhibition was 12.1%.

On to `COc1ccc(CNC(=O)c2c(C)cc(=O)oc2C)cc1OC`, for which the inhibition was 10.2%.

With `CN(C)CCNC(=O)Nc1cccc(Cl)c1Cl`, the inhibition is 2.97%.

Regarding `CCOCCOCCC(C(=O)O)P(=O)(c1ccccc1)c1ccccc1` (stereo not drawn), the inhibition was 0.47%.

As to `CCOC(=O)c1ccccc1NS(=O)(=O)c1ccc(OC)cc1`, the inhibition was 17.8%.

In the case of `Clc1ccc(-n2nnnc2CN2CCCCC2)cc1Cl`, the inhibition is 1.19%.

Take `CCOC(=O)c1sc(C)c2c1NC(C)(c1cccc3ccccc13)NC2=O` (stereo not drawn): the inhibition is 18.2%.

With `Cc1nnc(NC(=O)Cn2c(=O)sc3ccccc32)s1`, the inhibition is 2.18%.

Regarding `CCCNC(=O)CN(Cc1ccccc1F)S(=O)(=O)c1ccc(C)cc1`, the inhibition is 8.11%.

For `CCCCN(CC)CCCNC(=O)CS(=O)(=O)Cc1nc(-c2cccc(OC)c2)oc1C`, the inhibition was -1.81%.

With `Cc1cccc(C)c1N1CCN(S(=O)(=O)N2CCOCC2)CC1`, the inhibition was 8.84%.

As for `COc1cc(N2CCCC2)c(OC)cc1/C=C(/C#N)c1cccc(Br)c1`, the inhibition is 115% [fluorescence artefact?] (active).

For the compound `CSc1nc(N(C)NC(=O)c2cccc(C)c2)c2ccccc2n1`, the inhibition was 3.84%.

Take `CC(CO)N1CCS(=O)(=O)CC1` (stereo not drawn): the inhibition was 4.13%.

As to `Clc1ccc(-c2cc(COc3ccccc3)no2)cc1Cl`, the inhibition is 17.6%.

As to `Cc1cccc(N(CC(=O)Nc2ccc(-c3nc4ccc(C)cc4s3)cc2)S(C)(=O)=O)c1`, the inhibition is 1.45%.

In the case of `CC(C)(C)n1nnnc1C(c1ccc(Cl)cc1)N1CCSCC1` (stereo not drawn), the inhibition is 3.16%.

Take `Cc1ccc(NC(=O)Nc2ccc3oc(C)nc3c2)cc1`: the inhibition was 7.33%.

For the compound `CCN1CC=C2C(C#N)=C(N)C(C#N)(C#N)[C@H](c3ccoc3)[C@H]2C1`, the inhibition was 61.7% (active).

Regarding `CCS(=O)(=O)Nc1ccc(C2=NN(S(=O)(=O)c3ccc(F)cc3)C(c3ccco3)C2)cc1` (stereo not drawn), the inhibition is 3.07%.

On to `CC1CCc2c(c3ccccc3[nH]c2=O)O1` (stereo not drawn), for which the inhibition is 4.83%.

Take `Cc1nn(C)c(Oc2ccccc2)c1[N+](=O)[O-]`: the inhibition was 4.97%.

As for `CCOC(=O)c1c(NC(=S)Nc2ccccc2)sc2c1CCN(C)C2`, the inhibition is 103% [fluorescence artefact?] (active).

In the case of `COc1cc(C(=O)NC(=S)NCc2ccco2)cc(OC)c1OC`, the inhibition is -0.1%.

For `O=C(O)C1CCN(C(=O)OCc2ccccc2)CC1`, the inhibition is 2.49%.

In the case of `Cc1ccc(S(=O)(=O)/N=C(/Nc2ccccn2)c2ccc(Cl)cc2)cc1`, the inhibition is 3.03%.

Consider `O=C(COc1ccc(/C=N/NS(=O)(=O)c2ccccc2)cc1)NCCc1ccccc1`, for which the inhibition was 6.41%.

As to `CCCCCCc1cc2cc(-c3nnc(-c4cccc(OC)c4)o3)c(=O)oc2cc1O`, the inhibition is 126% [fluorescence artefact?] (active).

In the case of `O=c1cc(C(F)(F)F)[nH]c(=O)n1C1CCCCC1`, the inhibition was 8.66%.

With `COc1ccc(C2CC(c3ccc(C)cc3)Nc3nc(N)nn32)cc1` (stereo not drawn), the inhibition is 3.26%.

Regarding `CC(C)c1cc(C(N)=O)c(NC(=O)c2cccc(COc3ccc(Br)cc3)c2)s1`, the inhibition was 15.9%.

Regarding `CS(=O)(=O)n1nc(-c2ccccc2)nc1NCc1ccco1`, the inhibition was 7.66%.

Turning to `CCCCNC(=O)OC(C)CNC(=O)OC` (stereo not drawn), the inhibition is -1.24%.

Take `O=S(=O)(N1CCCCC1)N1CCNCC1`: the inhibition was 0.92%.

For the compound `O=C(Nc1sc2c(c1-c1nc3ccccc3[nH]1)CCCC2)C1CC1`, the inhibition was 12.5%.

`Cc1ccc(-n2nc3cc(C)c(NC(=O)c4cccnc4)cc3n2)cc1`: the inhibition was 6.32%.

As for `CCCCn1c(=S)[nH]c2cc(S(=O)(=O)N3CCCCC3)ccc21`, the inhibition was 1.26%.

On to `Cc1cc(=O)oc(C)c1C(=O)Nc1cnc2ccccc2c1`, for which the inhibition was 53% (active).

Take `CCOC(=O)c1c(C)oc2cc(Br)c(OCC(N)=O)cc12`: the inhibition is -5.76%.

Turning to `NC1=NC(=O)C2(COC(c3ccccc3Cl)OC2)S1` (stereo not drawn), the inhibition was 1.07%.

On to `Cc1cccc(NC(=O)CSc2nc3c(c(=O)[nH]2)CCCC3)c1C`, for which the inhibition was 5.45%.

`Fc1ccccc1/C=C1\CCCC2=C1Nc1ncnn1C2c1ccccc1F` (stereo not drawn): the inhibition is 9.16%.

Consider `Cc1ccc(Cc2cnc(NC(=O)/C(C#N)=C/c3ccc(-c4cccc([N+](=O)[O-])c4)o3)s2)cc1`, for which the inhibition was 5.73%.

Take `Cc1ccc(-n2c(C)cc(/C=C(\C#N)C(=O)NCC3CCCO3)c2C)cc1` (stereo not drawn): the inhibition is -6.05%.

In the case of `CCN(CC)c1ccc2oc(=O)c(C)nc2c1`, the inhibition was 121% [fluorescence artefact?] (active).

Regarding `O=C(c1cc2c(s1)CCC2)N1CCN(c2ccccc2)CC1`, the inhibition is -4.48%.

Regarding `Cc1cc(=O)oc(C)c1C(=O)NCc1ccc(F)cc1`, the inhibition is 8.7%.

With `O=C(/C=C/c1cc2c(cc1Br)OCO2)NCc1ccc(Cl)cc1`, the inhibition is 7.84%.

Turning to `COc1ccc(Nc2nc(=O)[nH]nc2C)cc1`, the inhibition was 4.41%.

In the case of `C=CCC(NCc1ccco1)c1ccc(OC)cc1` (stereo not drawn), the inhibition is 2.12%.

`O=c1c2ccccc2nc2n1C(CSc1ccc(Cl)cc1)CN2` (stereo not drawn): the inhibition was 6.92%.

With `O=C1COc2ccc(NC(=O)N3CCN(c4ccc(F)cc4)CC3)cc2N1`, the inhibition was 5.12%.

`CC1CN(c2nc(-c3ccccc3)nnc2-c2ccccc2)CC(C)O1` (stereo not drawn): the inhibition was 8.23%.

`CCOc1ccc(C(O)Cc2nc3ccccc3n2C)cc1` (stereo not drawn): the inhibition is -0.15%.

As for `CCN(CC)C(=O)CSc1ncnc2c1cnn2-c1ccccc1`, the inhibition is 9.25%.

As to `OC(COCCC12CC3CC(CC(C3)C1)C2)CN1CCCCC1` (stereo not drawn), the inhibition is -1.79%.

As to `O=C(CC12CC3CC(CC(C3)C1)C2)Nc1ccc2c(c1)COC2=O`, the inhibition was 11.5%.

In the case of `CCOC(=O)C1=C(C)Nc2sc(C(=O)c3ccc(Br)cc3)c(N)c2C1c1ccc(C(=O)OC)cc1` (stereo not drawn), the inhibition was 7.08%.

Turning to `Cc1cccc(COc2ccccc2/C=N/Nc2ccc([N+](=O)[O-])cc2)c1`, the inhibition was 64% (active).

Consider `Cc1cccc(N(C(=O)c2ccc(CN3CCOCC3)o2)C(C(=O)NC2CCCCC2)c2ccc(F)cc2)c1` (stereo not drawn), for which the inhibition is 0.55%.

Take `Cc1nn(CCOc2ccccc2)c(=O)n1-c1ccccc1F`: the inhibition was 5.48%.

Take `O=c1c2ccccc2nc2n1C(CSCc1cccc(C(F)(F)F)c1)CS2` (stereo not drawn): the inhibition is 5.83%.

For the compound `Cc1cccc(-c2nc3c(c(SCC(=O)N4CCOCC4)n2)CCCC3)c1`, the inhibition is 12.4%.

As for `CCOc1cc(/C=C2/N=C(c3ccc(C(C)(C)C)cc3)OC2=O)cc(Cl)c1OS(C)(=O)=O`, the inhibition was -2.97%.

On to `COC(=O)C1=C(C)Nc2ncnn2C1c1ccco1` (stereo not drawn), for which the inhibition is 3.56%.

Turning to `O=C(C1=C(O)C(=O)N(Cc2ccccc2)C1c1cccnc1)c1ccco1` (stereo not drawn), the inhibition is 7.49%.

For the compound `COc1ccc(-n2nnnc2SCc2nc(N)nc(N3CCOCC3)n2)cc1`, the inhibition is 8.05%.

In the case of `COc1cnc(SCc2ccc(Cl)c(Cl)c2)nc1Cl`, the inhibition was 10%.

Regarding `Cc1cc(OCCOc2cccc3cccnc23)c(C)cc1Cl`, the inhibition is 17.3%.

Take `Cc1ccc(S(=O)(=O)C(C#N)c2nc3ccccc3nc2N2CCCC2)cc1C` (stereo not drawn): the inhibition is 80% [fluorescence artefact?] (active).

Take `CCOC(=O)c1c(NC(=S)NC(=O)c2ccco2)sc2c1CCCC2`: the inhibition is 0.19%.

Values taken from PubChem BioAssay AID704 (The Scripps Research Institute Molecular Screening Center, 2007).
